Experiment [1] deals with Kappa-type opioid receptor (Homo sapiens, UniProt P41145). As to the kind of experiment: Displacement of [125I]IOXY from human recombinant kappa opioid receptor expressed in CHO cells. The method, boiled down: (§1)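 Radioligand displacement run in CHO cells stably transfected to express the μ-, δ- or κ-opioid receptor, each receptor in its own line. The method follows the authors' earlier procedure. Each value comes from n=3 determinations.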
For orientation: In a radioligand displacement assay an active substance lowers the binding of a labelled ligand.

The target in experiment [2] is Delta-type opioid receptor (Homo sapiens, UniProt P41143). As to the kind of experiment: Displacement of [125I]IOXY from human recombinant delta opioid receptor expressed in CHO cells. The method, boiled down:
as §1

For experiment [3], the target named is Mu-type opioid receptor (Homo sapiens, UniProt P35372). As to the kind of experiment: Displacement of [125I]IOXY from human recombinant mu opioid receptor expressed in CHO cells. The method, boiled down: as §1
Sequence of Mu-type opioid receptor (P35372 whole entry): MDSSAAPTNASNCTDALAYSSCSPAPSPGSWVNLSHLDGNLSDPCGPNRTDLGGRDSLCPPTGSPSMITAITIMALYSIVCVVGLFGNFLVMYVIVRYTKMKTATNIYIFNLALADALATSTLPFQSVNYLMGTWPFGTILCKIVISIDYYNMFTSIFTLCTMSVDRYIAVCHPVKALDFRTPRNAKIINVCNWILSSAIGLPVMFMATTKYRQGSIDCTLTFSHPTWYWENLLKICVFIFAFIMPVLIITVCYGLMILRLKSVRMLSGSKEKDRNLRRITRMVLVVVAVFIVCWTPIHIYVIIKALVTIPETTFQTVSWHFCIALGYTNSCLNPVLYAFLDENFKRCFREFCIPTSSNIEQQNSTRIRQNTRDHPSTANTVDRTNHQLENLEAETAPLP

The values that follow come from BindingDB's records for doi:10.1021/jm800913d (National Institute On Drug Abuse, 2008).

Each structure is given as a SMILES string.

Sequence of Delta-type opioid receptor (P41143 whole entry): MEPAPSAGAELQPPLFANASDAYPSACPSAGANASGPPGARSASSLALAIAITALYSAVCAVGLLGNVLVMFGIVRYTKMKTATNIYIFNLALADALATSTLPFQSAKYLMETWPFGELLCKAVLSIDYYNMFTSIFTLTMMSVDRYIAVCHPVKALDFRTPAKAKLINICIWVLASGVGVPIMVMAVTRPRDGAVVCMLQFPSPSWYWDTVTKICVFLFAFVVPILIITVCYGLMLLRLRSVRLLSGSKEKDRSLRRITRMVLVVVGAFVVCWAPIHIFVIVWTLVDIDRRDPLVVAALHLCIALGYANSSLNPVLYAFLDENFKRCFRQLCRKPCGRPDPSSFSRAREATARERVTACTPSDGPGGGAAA
Sequence of Kappa-type opioid receptor (P41145 whole entry): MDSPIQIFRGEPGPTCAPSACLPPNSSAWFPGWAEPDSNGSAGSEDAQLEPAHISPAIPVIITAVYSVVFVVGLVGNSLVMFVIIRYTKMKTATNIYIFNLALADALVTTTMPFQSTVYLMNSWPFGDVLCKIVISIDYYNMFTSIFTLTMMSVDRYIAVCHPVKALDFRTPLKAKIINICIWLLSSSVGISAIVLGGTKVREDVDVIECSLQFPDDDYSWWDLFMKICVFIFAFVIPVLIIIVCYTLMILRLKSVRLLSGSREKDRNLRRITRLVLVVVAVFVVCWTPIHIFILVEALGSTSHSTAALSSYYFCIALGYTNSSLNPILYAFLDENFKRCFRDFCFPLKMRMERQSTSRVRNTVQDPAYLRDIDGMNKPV

What is called Ki is the equilibrium dissociation constant of an inhibitor or competing ligand from its target. Regarding `CN1C[C@@H]2Oc3ccc(O)cc3[C@@]23CCC[C@@H]1C3` [(3R*,6aS*,11aR*)-1,3,4,5,6,11a-Hexahydro-2-methyl-2H-3,6a-methanobenzofuro[2,3-c]azocin-8-ol], the results for the Ki in experiment [1] and in experiment [2] were 0.62 µM and 2.78 µM, respectively.

Take `CN1C[C@@H]2Oc3c(O)cccc3[C@@]23CCC[C@@H]1C3` [(3R*,6aS*,11aR*)-1,3,4,5,6,11a-Hexahydro-2-methyl-2H-3,6amethanobenzofuro[2,3-c]azocin-10-ol]: the inhibition constant Ki in experiment [1] came to 4.82 µM; in experiment [2] it was 3.43 µM.

In the case of `Oc1cccc2c1O[C@H]1CN(CCc3ccccc3)[C@@H]3CCC[C@]21C3` [(3R*,6aS*,11aR*)-1,3,4,5,6,11a-Hexahydro-2-phenethyl-2H-3,6a-methanobenzofuro [2,3-c]azocin-10-ol], the inhibition constant (Ki) in experiment [3] came out at 0.56 µM; in experiment [1], 0.2 µM; in experiment [2] it was 2.84 µM.

Take `CN1CC[C@@]23C[C@@H]1CC[C@H]2Oc1c(O)cccc13` [(4R*,6aS*,11bR*)-2,3,4,5,6,6a-Hexahydro-3-methyl-1H-4,11b-methanobenzofuro[3,2-d]azocine-8-ol]: the inhibition constant Ki in experiment [3] was 3.21 µM; in experiment [1] it was 0.91 µM.

On to `CN1CC[C@@]23C[C@@H]1CC[C@H]2Oc1ccc(O)cc13` [(4R*,6aS*,11bR*)-2,3,4,5,6,6a-Hexahydro-3-methyl-1H-4,11bmethanobenzofuro[3,2-d]azocine-10-ol], for which the Ki in experiment [3] and in experiment [2] was greater than 10 µM throughout.

For the compound `Oc1cccc2c1O[C@@H]1CC[C@H]3C[C@@]21CCN3CCc1ccccc1` [(4R*,6aS*,11bR*)-2,3,4,5,6,6a-Hexahydro-3-phenethyl-1H-4,11b-methanobenzofuro[3,2-d]azocine-8-ol], the Ki in experiment [3] was found to be 0.19 µM; in experiment [1] it was 0.026 µM; in experiment [2] it was 3.71 µM.

In the case of `Oc1ccc2c(c1)[C@@]13CCN(CCc4ccccc4)[C@@H](CC[C@H]1O2)C3` [(4R*,6aS*,11bR*)-2,3,4,5,6,6a-Hexahydro-3-phenethyl-1H-4,11b-methanobenzofuro[3,2-d]azocine-10-ol], the Ki amounted to 0.74 µM in experiment [3], 0.078 µM in experiment [1] and 4.76 µM in experiment [2].
